Here are results for 11 compounds from ChEMBL document CHEMBL4834429, “Discovery of Nanomolar Melanocortin-3 Receptor (MC3R)-Selective Small Molecule Pyrrolidine Bis-Cyclic Guanidine Agonist Compounds Via a High-Throughput "Unbiased" Screening Campaign” (J Med Chem, 2021).

The term Emax denotes the greatest response seen or fitted, relative to the assay's reference. Usually EC50 stands for the concentration giving half of the maximal effect.

Holding throughout (format): functional, cell-based
For test [1], the target named is Melanocortin receptor 3 (Mus musculus) (UniProt P33033). As to the kind of experiment: Agonist activity at mouse melanocortin receptor 3 expressed in HEK293 cells assessed as stimulation of intracellular cAMP accumulation at 10 uM incubated for 24 hrs by beta-galactosidase reporter gene assay relative to control. The settings on record: filed as agonist. In a few lines: (§1)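 After lysis, ONPG hydrolysis was read at 405 nm and normalized to Bradford protein and maximal NDP-MSH response. Duplicates, ≥3 independent experiments; 100 μM dropped from fits where toxic.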
In general terms: Changes in cAMP serve as a functional read-out for many G protein-coupled receptors.

The target in test [2] is T1, Melanocortin receptor 4 (Mus musculus, UniProt P56450). Briefly: Antagonist activity at mouse melanocortin receptor 4 expressed in HEK293 cells assessed as inhibition of NDP-MSH-induced intracellular cAMP accumulation incubated for 24 hrs by beta-galactosidase reporter gene assay. Conditions: read-out: pA2 (converted).
For test [3], the target named is Melanocyte-stimulating hormone receptor (Mus musculus) (UniProt Q01727). Briefly: Agonist activity at mouse melanocortin receptor 1 expressed in HEK293 cells assessed as stimulation of intracellular cAMP accumulation at 10 uM incubated for 24 hrs by beta-galactosidase reporter gene assay relative to control. The settings on record: filed as agonist. The essentials:
as §1

Another test addresses Melanocortin receptor 5 (Mus musculus, UniProt P41149). As to the kind of experiment: Agonist activity at mouse melanocortin receptor 5 expressed in HEK293 cells assessed as stimulation of intracellular cAMP accumulation incubated for 24 hrs by beta-galactosidase reporter gene assay.
Test [4] has as its target Melanocortin receptor 4 (Mus musculus) (UniProt P56450). As to the kind of experiment: Agonist activity at mouse melanocortin receptor 4 expressed in HEK293 cells assessed as stimulation of intracellular cAMP accumulation at 10 uM incubated for 24 hrs by beta-galactosidase reporter gene assay relative to control. In a few lines: as §1
The target of test [5] is T2, Melanocortin receptor 3 (Mus musculus, UniProt P33033). As to the kind of experiment: Agonist activity at mouse melanocortin receptor 3 expressed in HEK293 cells assessed as stimulation of intracellular cAMP accumulation incubated for 24 hrs by beta-galactosidase reporter gene assay.
Test [6] has as its target T3, Melanocyte-stimulating hormone receptor (Mus musculus, UniProt Q01727). As to the kind of experiment: Agonist activity at mouse melanocortin receptor 1 expressed in HEK293 cells assessed as stimulation of intracellular cAMP accumulation incubated for 24 hrs by beta-galactosidase reporter gene assay.
Test [7] concerns the target T2, Melanocortin receptor 3. Briefly: Antagonist activity at mouse melanocortin receptor 3 expressed in HEK293 cells assessed as inhibition of NDP-MSH-induced intracellular cAMP accumulation incubated for 24 hrs by beta-galactosidase reporter gene assay.
The target in test [8] is Melanocortin receptor 5 (Mus musculus) (UniProt P41149). Briefly: Agonist activity at mouse melanocortin receptor 5 expressed in HEK293 cells assessed as stimulation of intracellular cAMP accumulation at 10 uM incubated for 24 hrs by beta-galactosidase reporter gene assay relative to control. Conditions: filed as agonist, time 6.0 hrs, in the assay text read “6 hrs” for “24 hrs”. The essentials: as §1

Test [9] has as its target T1, Melanocortin receptor 4. Briefly: Agonist activity at mouse melanocortin receptor 4 expressed in HEK293 cells assessed as stimulation of intracellular cAMP accumulation incubated for 24 hrs by beta-galactosidase reporter gene assay. The essentials: as §1
Test [10] addresses T3, Melanocyte-stimulating hormone receptor. Briefly: Antagonist activity at mouse melanocortin receptor 1 expressed in HEK293 cells assessed as inhibition of NDP-MSH-induced intracellular cAMP accumulation incubated for 24 hrs by beta-galactosidase reporter gene assay.

T3 sequence (Q01727 whole entry): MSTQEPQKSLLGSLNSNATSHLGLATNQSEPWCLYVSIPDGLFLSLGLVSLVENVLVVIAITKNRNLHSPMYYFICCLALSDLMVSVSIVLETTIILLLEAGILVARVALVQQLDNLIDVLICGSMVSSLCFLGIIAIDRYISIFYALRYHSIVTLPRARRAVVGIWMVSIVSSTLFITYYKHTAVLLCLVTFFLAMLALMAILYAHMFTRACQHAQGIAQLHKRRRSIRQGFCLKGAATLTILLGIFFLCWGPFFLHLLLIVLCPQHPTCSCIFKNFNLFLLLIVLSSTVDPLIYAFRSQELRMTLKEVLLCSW
Sequence of Melanocyte-stimulating hormone receptor (Mus musculus) (Q01727 whole entry, looked up): as the sequence (Q01727 whole entry) above
T1 sequence (P56450 whole entry): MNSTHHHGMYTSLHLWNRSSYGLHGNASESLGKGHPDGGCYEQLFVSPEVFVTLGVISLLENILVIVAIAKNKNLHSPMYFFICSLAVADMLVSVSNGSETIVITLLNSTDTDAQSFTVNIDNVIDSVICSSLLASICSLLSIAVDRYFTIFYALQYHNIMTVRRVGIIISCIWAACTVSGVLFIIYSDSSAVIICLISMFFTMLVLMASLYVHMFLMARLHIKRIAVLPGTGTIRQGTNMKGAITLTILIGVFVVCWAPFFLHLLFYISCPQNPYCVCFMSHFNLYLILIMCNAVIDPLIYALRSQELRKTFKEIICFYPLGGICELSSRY
Sequence of Melanocortin receptor 4 (Mus musculus) (P56450 whole entry): as above
T2 sequence (P33033 whole entry): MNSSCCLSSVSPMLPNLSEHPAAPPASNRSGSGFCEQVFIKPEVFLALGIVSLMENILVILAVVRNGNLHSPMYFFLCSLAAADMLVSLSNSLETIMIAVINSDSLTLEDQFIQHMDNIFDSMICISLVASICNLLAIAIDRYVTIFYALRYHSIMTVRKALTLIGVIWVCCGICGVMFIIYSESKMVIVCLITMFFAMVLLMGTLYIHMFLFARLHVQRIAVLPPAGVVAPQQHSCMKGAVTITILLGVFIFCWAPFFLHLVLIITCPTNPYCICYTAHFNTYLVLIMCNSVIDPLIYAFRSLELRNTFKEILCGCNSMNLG
Sequence of Melanocortin receptor 5 (P41149 whole entry): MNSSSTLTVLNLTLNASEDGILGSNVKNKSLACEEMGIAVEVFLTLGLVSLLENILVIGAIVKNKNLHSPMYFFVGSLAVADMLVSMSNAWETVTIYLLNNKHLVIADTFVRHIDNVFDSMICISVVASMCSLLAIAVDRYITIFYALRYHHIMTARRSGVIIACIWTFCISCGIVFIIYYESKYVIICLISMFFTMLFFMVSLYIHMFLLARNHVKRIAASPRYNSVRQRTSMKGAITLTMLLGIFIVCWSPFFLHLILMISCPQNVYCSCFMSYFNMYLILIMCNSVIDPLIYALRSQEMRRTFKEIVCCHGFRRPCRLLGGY
Sequence of Melanocortin receptor 5 (Mus musculus) (P41149 whole entry): as above
Sequence of Melanocortin receptor 3 (Mus musculus) (P33033 whole entry): as the sequence (P33033 whole entry) above

Turning to `CC(C)C[C@@H]1CNC(=N)N1C[C@@H]1CCCN1C[C@@H](CC1CCCCC1)N1C[C@@H](C(C)C)N(CC2CCC(C(C)(C)C)CC2)C1=N` (stereo partly drawn), the Emax in test [1] amounted to 69%; in test [3] it was 54%. In addition, at Melanocortin receptor 4 [2], the Kb was 3160 nM. The EC50 on Melanocortin receptor 5 was determined as 560 nM.

As for `CCC[C@@H]1CN([C@H](CC2CCCCC2)CN2CCC[C@H]2CN2C(=N)NC[C@H]2C(C)C)C(=N)N1CC1CCC(C(C)(C)C)CC1` (stereo partly drawn), the Emax stood at 50% in test [4] (filed as agonist) and 51% in test [3]. Also, the Kb on Melanocortin receptor 4 [2] was 1580 nM. Moreover, the EC50 was determined as 540 nM at Melanocortin receptor 5 and 350 nM at Melanocortin receptor 3 [5].

As to `CC(C)[C@@H]1CNC(=N)N1C[C@@H]1CCCN1C[C@@H](CC1CCCCC1)N1C[C@@H]([C@@H](C)O)N(CC2CCC(C(C)(C)C)CC2)C1=N` (stereo partly drawn), in test [4] (filed as agonist), the Emax is 41%. Further, the Kb on Melanocortin receptor 4 [2] is 1260 nM. The EC50 on Melanocortin receptor 5 was determined as 150 nM; on Melanocortin receptor 3 [5], 220 nM; in [6], 300 nM.

Regarding `CCC[C@@H]1CN([C@H](Cc2ccccc2)CN2CCC[C@H]2CN2C(=N)NC[C@H]2C(C)C)C(=N)N1CCCC(C)C`, the Emax in test [4] (filed as agonist) came out at 41%. Also, the EC50 was more than 100000 nM at Melanocortin receptor 3 [7], 2030 nM at Melanocortin receptor 5 and 22900 nM in [6].

Turning to `CC(C)[C@@H]1CNC(=N)N1C[C@@H]1CCCN1C[C@@H](CC1CCCCC1)N1C[C@@H]([C@@H](C)O)N(CC23CC4CC(CC(C4)C2)C3)C1=N`, the Emax in test [4] (filed as agonist) came out at 49%. Also, the Kb on Melanocortin receptor 4 [2] is 1580 nM. Moreover, the EC50 at Melanocortin receptor 5 turned out to be 600 nM; on Melanocortin receptor 3 [5] it was 370 nM; in test [6] it was 200 nM.

Take `CC(C)CCCN1C(=N)N([C@H](Cc2ccccc2)CN2CCC[C@H]2CN2C(=N)NC[C@H]2CC(C)C)C[C@H]1[C@@H](C)O`: the EC50 at Melanocortin receptor 3 [7] is more than 100000 nM. The Emax came to 62% in test [3] and 77% in [8].

For `CC(C)CCCN1C(=N)N([C@H](Cc2ccccc2)CN2CCC[C@H]2CN2C(=N)NC[C@H]2C(C)C)C[C@H]1C(C)C`, the Emax in [4] came out at 21%. Moreover, the EC50 at Melanocortin receptor 3 [7] was more than 100000 nM; on Melanocortin receptor 5, 1600 nM; in test [6], 10200 nM.

For the compound `CC(C)C[C@@H]1CNC(=N)N1C[C@@H]1CCCN1C[C@@H](Cc1ccccc1)N1C[C@@H]([C@@H](C)O)N(CC23CC4CC(CC(C4)C2)C3)C1=N`, the results for the Emax in test [4] (filed as agonist) and in test [3] were 58% and 41%, respectively. The Kb on Melanocortin receptor 4 [2] is 1580 nM. The EC50 on Melanocortin receptor 5 stood at 810 nM; at Melanocortin receptor 3 [5] it was 360 nM.

Regarding `CC(C)[C@@H]1CNC(=N)N1C[C@@H]1CCCN1C[C@@H](Cc1ccccc1)N1C[C@@H]([C@@H](C)O)N(CC23CC4CC(CC(C4)C2)C3)C1=N`, in test [4] (filed as agonist), the Emax was found to be 75%. For the same compound, the EC50 turned out to be 580 nM at Melanocortin receptor 4 [9], 180 nM on Melanocortin receptor 5, 360 nM at Melanocortin receptor 3 [5] and 440 nM in test [6]. Further, on Melanocortin receptor 4 [2], the Kb is 1580 nM.

For the compound `CC(C)CCCN1C(=N)N([C@H](Cc2ccccc2)CN2CCC[C@H]2CN2C(=N)NC[C@H]2C(C)C)C[C@H]1[C@@H](C)O`, on Melanocortin receptor 3 [7], the concentration giving a half-maximal response (EC50) is more than 100000 nM. In addition, the figures for the Emax in test [3] and in test [8] were 51% and 40%, respectively.

For the compound `CCC[C@@H]1CN([C@H](Cc2ccccc2)CN2CCC[C@H]2CN2C(=N)NC[C@H]2CC(C)C)C(=N)N1CCCC(C)C`, the figures for the EC50 (in test [10]; at Melanocortin receptor 3 [7]; on Melanocortin receptor 5) were more than 100000 nM, more than 100000 nM and 2180 nM, respectively. Besides, the Emax in test [4] (filed as agonist) was found to be 51%.
